In assay [1] the target is T1, Glycogen phosphorylase, muscle form (Oryctolagus cuniculus, UniProt P00489).
T1 sequence (P00489 whole entry): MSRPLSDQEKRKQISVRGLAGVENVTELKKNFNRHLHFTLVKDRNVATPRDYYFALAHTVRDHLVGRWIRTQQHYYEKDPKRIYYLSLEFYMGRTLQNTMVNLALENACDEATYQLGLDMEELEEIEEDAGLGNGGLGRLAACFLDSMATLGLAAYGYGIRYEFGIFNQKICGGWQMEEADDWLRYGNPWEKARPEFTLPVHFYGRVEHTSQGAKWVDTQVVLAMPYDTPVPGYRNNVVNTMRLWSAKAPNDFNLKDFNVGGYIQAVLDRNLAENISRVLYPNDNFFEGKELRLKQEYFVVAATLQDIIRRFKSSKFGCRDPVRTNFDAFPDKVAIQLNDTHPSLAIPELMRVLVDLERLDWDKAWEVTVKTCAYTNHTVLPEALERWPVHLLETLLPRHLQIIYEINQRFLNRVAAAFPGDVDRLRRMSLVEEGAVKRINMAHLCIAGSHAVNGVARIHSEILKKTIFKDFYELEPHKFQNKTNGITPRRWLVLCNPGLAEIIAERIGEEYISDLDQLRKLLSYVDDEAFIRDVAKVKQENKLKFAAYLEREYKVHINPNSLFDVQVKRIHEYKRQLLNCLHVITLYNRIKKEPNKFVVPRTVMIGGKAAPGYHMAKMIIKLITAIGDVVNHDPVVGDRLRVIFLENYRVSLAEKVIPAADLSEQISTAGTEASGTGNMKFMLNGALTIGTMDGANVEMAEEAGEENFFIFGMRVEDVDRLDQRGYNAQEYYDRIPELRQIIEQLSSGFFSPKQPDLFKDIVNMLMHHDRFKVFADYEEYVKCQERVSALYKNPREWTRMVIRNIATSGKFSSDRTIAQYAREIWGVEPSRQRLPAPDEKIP
In words: Competitive inhibition of rabbit muscle glycogen phosphorylase-b in presence of varying glucose-1-phosphate levels and AMP.

For assay [2], the target named is T2, Glycogen phosphorylase, liver form (Homo sapiens) (UniProt P06737).
T2 sequence (whole entry): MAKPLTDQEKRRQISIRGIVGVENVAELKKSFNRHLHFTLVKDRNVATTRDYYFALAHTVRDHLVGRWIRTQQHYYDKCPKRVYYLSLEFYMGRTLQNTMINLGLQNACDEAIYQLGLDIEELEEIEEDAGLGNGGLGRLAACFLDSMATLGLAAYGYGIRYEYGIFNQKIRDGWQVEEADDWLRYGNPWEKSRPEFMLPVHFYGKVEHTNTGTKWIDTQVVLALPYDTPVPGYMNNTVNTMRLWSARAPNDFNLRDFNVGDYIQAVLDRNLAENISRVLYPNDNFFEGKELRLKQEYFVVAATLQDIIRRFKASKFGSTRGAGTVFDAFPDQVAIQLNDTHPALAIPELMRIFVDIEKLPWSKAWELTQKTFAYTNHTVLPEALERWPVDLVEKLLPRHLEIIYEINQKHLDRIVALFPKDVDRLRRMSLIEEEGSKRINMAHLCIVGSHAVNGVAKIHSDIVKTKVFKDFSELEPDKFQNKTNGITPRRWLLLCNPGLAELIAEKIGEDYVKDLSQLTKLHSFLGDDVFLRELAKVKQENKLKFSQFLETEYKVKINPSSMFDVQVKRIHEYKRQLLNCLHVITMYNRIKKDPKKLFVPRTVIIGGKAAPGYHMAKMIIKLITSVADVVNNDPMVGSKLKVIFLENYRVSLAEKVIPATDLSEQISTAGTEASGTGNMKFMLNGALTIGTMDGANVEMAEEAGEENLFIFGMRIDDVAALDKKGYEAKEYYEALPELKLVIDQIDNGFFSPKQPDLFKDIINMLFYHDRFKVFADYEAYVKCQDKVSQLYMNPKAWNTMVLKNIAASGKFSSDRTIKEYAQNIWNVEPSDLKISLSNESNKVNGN
Description: Competitive inhibition of His6-tagged human liver glycogen phosphorylase-a expressed in Escherichia coli BL21 Gold (DE3) assessed as release of inorganic phosphate using varying levels of glucose-1-phosphate and constant concentration of AMP and glycogen measured after 1 min by Lineweaver-Burk plot method. It is filed as tissue-based.

The target of assay [3] is T3, Glycogen phosphorylase, liver form (Homo sapiens, UniProt P06737).
T3 sequence (P06737 whole entry): T2 sequence (whole entry)
In words: Competitive inhibition of His6-tagged human liver glycogen phosphorylase-a expressed in Escherichia coli BL21 Gold (DE3) assessed as release of inorganic phosphate using varying levels of glucose-1-phosphate and constant concentration of AMP and glycogen measured after 1 min by Dixon plot method.

For assay [4], the target named is T1, Glycogen phosphorylase, muscle form. Description: Competitive inhibition of rabbit muscle glycogen phosphorylase-a assessed as release of inorganic phosphate using varying levels of glucose-1-phosphate and constant concentration of AMP and glycogen measured after 1 min by Dixon plot method. Put shortly:
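Rabbit muscle GPa was made by phosphorylating rmGPb with a truncated catalytic γ subunit of rabbit muscle phosphorylase kinase. It was assayed in 30 mM imidazole/HCl pH 6.8 containing 60 mM KCl, 0.6 mM EDTA, 0.6 mM DTT and 0.2% w/v glycogen, with Glc-1-P and inhibitor both varied. Initial velocities were calculated from pseudo-first order rate constants.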

Assay [5] shares this target. In words: Inhibition of rabbit muscle glycogen phosphorylase-b assessed as release of inorganic phosphate from glucose-1-phosphate in presence of AMP and glycogen. Put shortly: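 Isolated rabbit skeletal muscle GPb was assayed in 30 mM imidazole/HCl pH 6.8 with 60 mM KCl, 0.6 mM EDTA and 0.6 mM DTT. […] Initial velocities were derived from pseudo-first order rate constants.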

The structures appear in SMILES notation. Calls of active or inactive are those of the source. The calls are words filed in the database; no cut-off is given here.

As usually defined, the Ki is the dissociation constant of the complex between target and ligand, obtained from inhibition or displacement. As for `O=C1CNC(=S)N1` [THIOHYDANTOIN], the inhibitory constant (Ki) in assay [1] amounted to 5.1 µM.

With `OC[C@H]1O[C@@H](c2nc(-c3ccc4ccccc4c3)c[nH]2)[C@H](O)[C@@H](O)[C@@H]1O`, in assay [2], the inhibition result is “Active”. Also, the inhibitory constant (Ki) was determined as 0.026 µM in assay [3] and 0.065 µM in assay [4].

In general, IC50 refers to the concentration at which inhibition is half-maximal. Regarding `OC[C@H]1O[C@@H](c2cc3ccccc3[nH]2)[C@H](O)[C@@H](O)[C@@H]1O`, the IC50 in assay [5] was determined as 625 µM.

As to `OC[C@H]1O[C@@H](c2nc(-c3ccccc3)c[nH]2)[C@H](O)[C@@H](O)[C@@H]1O`, the inhibition result in assay [2] was “Active”. Moreover, the Ki is 0.156 µM in assay [3] and 0.226 µM in assay [4].

Turning to `OC[C@H]1O[C@H](O)[C@H](O)[C@@H](O)[C@@H]1O`, the Ki in assay [3] came out at 4280 µM.

The values above are taken from ChEMBL document CHEMBL3872223, “Synthetic, enzyme kinetic, and protein crystallographic studies of C-β-d-glucopyranosyl pyrroles and imidazoles reveal and explain low nanomolar inhibition of human liver glycogen phosphorylase” (Eur J Med Chem, 2016).
